Calls of active or inactive are those of the source. The calls are words filed in the database; no cut-off is given here.
Columns and labels:
KB = assay: Growth inhibition of human KB cells after 48 hrs by sulforhodamine B assay; assay type: functional
SiHa = assay: Growth inhibition of human SiHa cells after 48 hrs by sulforhodamine B assay; assay type: functional
A549 = assay: Growth inhibition of human A549 cells after 48 hrs by sulforhodamine B assay; assay type: functional; conditions: A549, 48 h
COLO 205 [1] = assay: Induction of apoptosis in human COLO205 cells assessed as caspase-3 activation at 2 uM after 24 hrs by ELISA; assay type: functional, cell-based
Procedure, shortened: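 Colo-205 cells exposed 24 h at 2 µM; lysates in 2X reaction buffer with DTT plus caspase substrate, 1 h at 37 °C; fluorescence read at ex 400/em 505 nm; three independent experiments, mean ± S.D., versus untreated control.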

[2] = target: T1, DNA topoisomerase 1 (Homo sapiens) (UniProt P11387); assay: Inhibition of human topoisomerase 1-mediated relaxation of supercoiled pBR322 DNA at 2 uM after 30 mins by agarose gel electrophoresis
T1 sequence (whole entry): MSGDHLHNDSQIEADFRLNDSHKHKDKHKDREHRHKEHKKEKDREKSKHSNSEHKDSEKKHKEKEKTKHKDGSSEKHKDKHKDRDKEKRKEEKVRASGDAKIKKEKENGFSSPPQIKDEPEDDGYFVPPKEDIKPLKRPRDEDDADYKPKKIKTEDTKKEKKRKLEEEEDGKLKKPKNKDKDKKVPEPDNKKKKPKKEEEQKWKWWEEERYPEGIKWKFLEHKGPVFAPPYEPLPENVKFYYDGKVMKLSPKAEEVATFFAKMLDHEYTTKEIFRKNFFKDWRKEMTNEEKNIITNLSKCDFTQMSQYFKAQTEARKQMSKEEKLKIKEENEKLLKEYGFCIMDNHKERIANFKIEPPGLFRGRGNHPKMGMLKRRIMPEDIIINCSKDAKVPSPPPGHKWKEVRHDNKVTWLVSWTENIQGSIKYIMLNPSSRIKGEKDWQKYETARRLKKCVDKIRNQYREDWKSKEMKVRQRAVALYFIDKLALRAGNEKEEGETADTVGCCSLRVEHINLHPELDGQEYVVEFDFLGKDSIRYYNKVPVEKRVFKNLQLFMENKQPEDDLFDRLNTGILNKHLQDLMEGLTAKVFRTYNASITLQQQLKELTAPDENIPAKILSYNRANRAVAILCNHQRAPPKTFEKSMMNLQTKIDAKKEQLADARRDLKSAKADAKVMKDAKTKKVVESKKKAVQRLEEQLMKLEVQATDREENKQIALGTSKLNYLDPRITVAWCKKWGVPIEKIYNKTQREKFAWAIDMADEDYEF
Procedure, shortened: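 500 ng supercoiled pBR322 with 0.4 units recombinant human topoisomerase I, compound at 2 µM, 30 min at 37 °C in 10 mM Tris-HCl pH 7.9, 150 mM NaCl, 0.1% BSA, 1 mM spermidine, 5% glycerol; stopped with sarcosyl/dye; relaxation read on 1% agarose gel; camptothecin as reference.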

COLO 205 [3] = assay: Cytotoxicity against human COLO205 cells assessed as viable cells at 2 uM after 24 hrs by trypan blue exclusion assay; assay type: functional, cell-based
Procedure, shortened: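 Colo-205 cells treated 24 h at 1, 2 and 4 µM, trypsinised, mixed with 0.4% trypan blue (10 µl per 100 µl cells), counted on haemocytometer; percentage dead cells calculated; triplicate samples.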

[4] = Growth inhibition of human DWD cells after 48 hrs by sulforhodamine B assay; assay type: functional
MCF7 = assay: Growth inhibition of human MCF7 cells after 48 hrs by sulforhodamine B assay; assay type: functional; conditions: MCF7, 48 h
COLO 205 [5] = assay: Induction of apoptosis in human COLO205 cells assessed as DNA fragmentation at 2 to 4 uM after 24 hrs by Hoechst staining-based confocal microscopic analysis; assay type: functional, cell-based
Procedure, shortened: (§1)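 Colo-205 cells on coverslips treated 24 h at 2 and 4 µM, 4% paraformaldehyde fixed 15 min, RNase-treated 30 min at 37 °C, Hoechst-stained; nuclear morphology (fragmentation, blebbing) by confocal microscopy versus untreated cells.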

MDA-MB-231 [6] = assay: Cytotoxicity against human MDA-MB-231 cells assessed as cell viability at <0.5 to 1 uM after 24 hrs by MTT assay; assay type: functional, cell-based
Procedure, shortened: (§2)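 Colo-205 (RPMI, 10% FCS) and MDA-MB-231 (DMEM, 2 mM glutamax, 10% FCS, penicillin/streptomycin) seeded at 1 104 cells/well, 18 h preincubation; fresh medium with compound at 0.5, 1, 2 and 4 µM for 24 h at 37 °C; MTT 2 h, formazan solubilised, OD 570 nm; DMSO ≤0.25%, DMSO-only wells as untreated control.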

COLO 205 [7] = assay: Induction of apoptosis in human COLO205 cells assessed as caspase-3 activation at 2 uM after 24 hrs by Western blotting analysis; assay type: functional, cell-based
Procedure, shortened: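 Colo-205 cells grown to 80% confluency, 2 µM final for 24 h; RIPA lysates with protease inhibitors, Bradford-quantified, 50 µg protein per lane on 12% SDS-PAGE, PVDF transfer, probed overnight at 4 °C for active caspase-3, β-actin as loading control, chemiluminescent detection.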

MDA-MB-231 [8] = assay: Cytotoxicity against human MDA-MB-231 cells assessed as cell viability at 2 to 4 uM after 24 hrs by MTT assay; assay type: functional, cell-based; procedure, shortened: as §2
COLO 205 [9] = assay: Cell cycle arrest in human COLO205 cells assessed as accumulation at G2/M phase at 2 uM after 24 hrs by propidium iodide staining-based FACS flow cytometric analysis (reference value: 29.52%); assay type: functional
COLO 205 [10] = assay: Cytotoxicity against human COLO205 cells assessed as reduction in cellular ATP level at 2 uM after 24 hrs by bioluminescence assay; assay type: functional, cell-based
Procedure, shortened: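 Colo-205 cells exposed 24 h at 2 µM, lysed in ice-cold RIPA, debris spun off at 4 °C; intracellular ATP in supernatant by luciferin-luciferase bioluminescence kit; three independent experiments, mean ± S.D., untreated control.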

COLO 205 [11] = assay: Growth inhibition of human COLO205 cells after 48 hrs by sulforhodamine B assay; assay type: functional; conditions: COLO 205, 48 h
COLO 205 [12] = assay: Induction of apoptosis in human COLO205 cells assessed as blebbing at 2 to 4 uM after 24 hrs by Hoechst staining-based confocal microscopic analysis; assay type: functional, cell-based; procedure, shortened: as §1
[13] = target: DNA topoisomerase 2-alpha (Homo sapiens) (UniProt P11388); assay: Inhibition of human topoisomerase 2alpha-mediated relaxation of supercoiled pBR322 DNA at 2 uM after 30 mins by agarose gel electrophoresis
Sequence of DNA topoisomerase 2-alpha (Homo sapiens) (P11388 whole entry): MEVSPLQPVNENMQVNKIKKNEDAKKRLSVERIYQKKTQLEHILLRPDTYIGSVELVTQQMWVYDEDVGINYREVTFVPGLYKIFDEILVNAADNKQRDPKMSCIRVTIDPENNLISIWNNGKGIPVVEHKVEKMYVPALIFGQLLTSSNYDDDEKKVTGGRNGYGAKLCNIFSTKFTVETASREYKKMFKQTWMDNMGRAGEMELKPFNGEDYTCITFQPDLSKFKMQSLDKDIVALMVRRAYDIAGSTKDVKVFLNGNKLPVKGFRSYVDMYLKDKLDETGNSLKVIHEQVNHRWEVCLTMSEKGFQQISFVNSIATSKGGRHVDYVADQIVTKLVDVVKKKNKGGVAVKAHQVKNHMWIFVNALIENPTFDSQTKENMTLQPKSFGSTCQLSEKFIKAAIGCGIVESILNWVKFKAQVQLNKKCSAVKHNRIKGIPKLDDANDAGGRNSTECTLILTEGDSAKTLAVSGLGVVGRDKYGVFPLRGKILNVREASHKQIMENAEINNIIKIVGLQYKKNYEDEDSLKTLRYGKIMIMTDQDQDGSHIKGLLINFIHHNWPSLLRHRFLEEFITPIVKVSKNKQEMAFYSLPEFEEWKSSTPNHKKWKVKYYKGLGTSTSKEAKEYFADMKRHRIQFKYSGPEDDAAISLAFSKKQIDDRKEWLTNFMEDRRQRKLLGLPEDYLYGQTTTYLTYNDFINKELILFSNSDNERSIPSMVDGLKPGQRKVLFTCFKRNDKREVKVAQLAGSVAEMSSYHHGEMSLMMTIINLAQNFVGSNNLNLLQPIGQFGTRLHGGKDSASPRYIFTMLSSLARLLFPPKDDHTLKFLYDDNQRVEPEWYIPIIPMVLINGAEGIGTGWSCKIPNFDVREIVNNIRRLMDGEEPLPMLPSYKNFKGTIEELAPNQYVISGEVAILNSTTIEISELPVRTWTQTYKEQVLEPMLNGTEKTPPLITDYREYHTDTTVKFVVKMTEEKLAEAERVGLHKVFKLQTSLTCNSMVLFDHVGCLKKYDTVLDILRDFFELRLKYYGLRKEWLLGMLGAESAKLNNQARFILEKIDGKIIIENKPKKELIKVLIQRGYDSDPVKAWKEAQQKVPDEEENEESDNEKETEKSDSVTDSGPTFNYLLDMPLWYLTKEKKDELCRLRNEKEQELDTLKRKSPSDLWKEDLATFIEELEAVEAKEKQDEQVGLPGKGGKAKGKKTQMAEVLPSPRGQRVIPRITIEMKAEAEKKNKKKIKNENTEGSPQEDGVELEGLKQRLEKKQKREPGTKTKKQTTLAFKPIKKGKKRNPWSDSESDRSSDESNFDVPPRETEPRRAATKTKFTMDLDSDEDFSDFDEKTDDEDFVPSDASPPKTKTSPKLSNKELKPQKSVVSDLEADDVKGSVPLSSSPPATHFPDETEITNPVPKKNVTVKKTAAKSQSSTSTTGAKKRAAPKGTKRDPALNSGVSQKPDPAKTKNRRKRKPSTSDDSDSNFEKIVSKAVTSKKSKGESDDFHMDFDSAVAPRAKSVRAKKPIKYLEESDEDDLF
Procedure, shortened: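 Purified human topoisomerase IIα (4 units) with 200 ng supercoiled pBR322 and compound at 2 µM, 30 min at 30 °C in 10 mM Tris-HCl pH 7.9, 50 mM NaCl, 5 mM MgCl2, 1 mM EDTA, 1 mM ATP, 15 µg/mL BSA; EDTA-stopped; 1% agarose gel in TAE, ethidium bromide, UV visualisation.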

COLO 205 [14] = assay: Cytotoxicity against human COLO205 cells assessed as cell viability at <0.5 to 1 uM after 24 hrs by MTT assay; assay type: functional, cell-based; procedure, shortened: as §2
COLO 205 [15] = assay: Cytotoxicity against human COLO205 cells assessed as cell viability at 2 to 4 uM after 24 hrs by MTT assay; assay type: functional, cell-based; procedure, shortened: as §2
A2780 = assay: Growth inhibition of human A2780 cells after 48 hrs by sulforhodamine B assay; assay type: functional; conditions: A2780, 48 h
COLO 205 [16] = assay: Cell cycle arrest in human COLO205 cells assessed as accumulation at S phase at 2 uM after 24 hrs by propidium iodide staining-based FACS flow cytometric analysis (reference value: 4.21%); assay type: functional
HOP-62 = assay: Growth inhibition of human HOP62 cells after 48 hrs by sulforhodamine B assay; assay type: functional; conditions: HOP-62, 48 h
[17] = Growth inhibition of human Gurav cells after 48 hrs by sulforhodamine B assay; assay type: functional
COLO 205 [18] = assay: Cell cycle arrest in human COLO205 cells assessed as accumulation at G0/G1 phase at 2 uM after 24 hrs by propidium iodide staining-based FACS flow cytometric analysis (reference value: 65.23%); assay type: functional
ZR-75-1 = assay: Growth inhibition of human ZR-75-1 cells after 48 hrs by sulforhodamine B assay; assay type: functional; conditions: ZR-75-1, 48 h

| SMILES | GI50 (KB) | GI50 (SiHa) | GI50 (A549) | Activity (COLO 205 [1]) | Activity (COLO 205 [3]) | GI50 [4] | Activity (COLO 205 [5]) | Activity (MDA-MB-231 [6]) | Activity (COLO 205 [7]) | Activity (MDA-MB-231 [8]) | Activity (COLO 205 [9]) | Activity (COLO 205 [10]) | GI50 (COLO 205 [11]) | Activity (COLO 205 [12]) | Activity (COLO 205 [14]) | Activity (COLO 205 [15]) | Percent of cells in S phase (COLO 205 [16]) | GI50 (HOP-62) | GI50 [17] | Activity (COLO 205 [18]) | further results |
| --- | --- | --- | --- | --- | --- | --- | --- | --- | --- | --- | --- | --- | --- | --- | --- | --- | --- | --- | --- | --- | --- |
| COc1cc([C@@H]2c3cc4c(cc3[C@@H](NC(=O)c3ccc(NC(=O)Nc5ccc(Cl)cc5)cc3)[C@H]3COC(=O)[C@H]23)OCO4)cc(OC)c1OC | inactive | inactive | 2140 nM | Active | Active | 100 nM | Active | inactive | Active | Active | 17.06% | Active | 10 nM | Active | inactive | Active | 4.83% | 170 nM | 1970 nM | 78.12% | inhibition [2]: Active; GI50 (MCF7): 110 nM; Inhibition of relaxation (qualitative call) [13]: Active; GI50 (A2780): 2200 nM; GI50 (ZR-75-1): 130 nM |
| COc1cc([C@@H]2c3cc4c(cc3[C@@H](O[C@@H]3O[C@@H]5CO[C@@H](C)O[C@H]5[C@H](O)[C@H]3O)[C@H]3COC(=O)[C@H]23)OCO4)cc(OC)c1O [ETOPOSIDE] | 310 nM | 3110 nM | 3080 nM | Active | Active | 620 nM | Active | inactive | Active | Active | 49.63% | Active | 130 nM | Active | inactive | Active | 7.36% | 800 nM | 510 nM | 42.68% | GI50 (ZR-75-1): 200 nM |
